Peptide text beside a SMILES is read from it.
Test system: HsNAA10
Test: Nt acetyltransferase inhibitor assay
Assay type: biochemical
Details: Ki panel of human NATs
How it was run: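 In vitro Nt-acetylation assay on purified human NAT enzymes. IC50 values were determined for NAA80. Ki values for the bisubstrate inhibitor were determined across a panel of human NATs. Each reaction was run at least three times, in triplicate. Errors are given as SD.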

**Q.** With `CC[C@H](C)[C@H](NC(=O)[C@H](CC(=O)O)NC(=O)[C@H](CC(=O)O)NC(=O)[C@H](CC(=O)O)NC(=O)CSCCNC(=O)CCNC(=O)[C@H](O)C(C)(C)COP(=O)(O)OP(=O)(O)OC[C@H]1O[C@@H](n2cnc3c(N)ncnc32)[C@H](O)[C@@H]1OP(=O)(O)O)C(N)=O` [CoA-Ac-DDDI-NH2] (HELM PEPTIDE1{[CC(C)(COP(=O)(O)OP(=O)(O)OC[C@H]1O[C@@H](n2cnc3c(N)ncnc32)[C@H](O)[C@@H]1OP(=O)(O)O)[C@@H](O)C(=O)[*:2]].[bAla].[O=C(CSCCN[*:1])[*:2]].D.D.D.I.[am]}$$$$V2.0) as the compound, how does the “Fold reduced potency for NAA10 compared with NAA80” value read?
**A.** 88 fold

From PMC5924903 (Proceedings of the National Academy of Sciences of the …, 2018)
